Test results reported in ChEMBL document CHEMBL1124490, “Hybrid molecules: growth inhibition of Leishmania donovani promastigotes by thiosemicarbazones of 3-carboxy-beta-carbolines” (J Med Chem, 1989).

Tests used:
Type in all cases: functional
[1] = Concentration of compound provoking 50% inhibition on growth of Leishmania donovani promastigotes; conditions: read-out: I50
Summary of the method: (§1)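 L. donovani LRC L-52 promastigotes were grown at 26 °C in 45% DMEM plus 45% RPMI 1640 (25 mM HEPES, pH 7.4) with 10% heat-inactivated FCS and antibiotics. Compound was added one day after seeding. Cells were counted by hemacytometer 3 days later, in duplicate flasks at two dilutions each, against untreated cultures. IC50 is the mean of five independent experiments.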

Leishmania donovani [2] = assay: Concentration of compound provoking >99% irreversible after removal of drugs from culture medium inhibition on growth of Leishmania donovani promastigotes
Summary of the method: (§2)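 Strain LRC L-52 promastigotes were exposed to compound for 3 days at 26 °C in DMEM/RPMI 1640 (HEPES, pH 7.4) with 10% heat-inactivated FCS. Cells were then centrifuged, washed free of drug and resuspended in fresh medium. They were counted by hemacytometer after 3 more days. The value is the concentration giving >99% irreversible growth inhibition.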

Leishmania donovani [3] = assay: Percent inhibition on the growth of the promastigotes of Leishmania donovani at 3.7 uM concentration
Leishmania donovani [4] = assay: Percent inhibition on the biosynthesis of RNA of promastigotes of Leishmania donovani at 37 uM concentration
Summary of the method: (§3)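 Promastigotes (5 x 10^6 cells/mL) were incubated with or without compound for 4 h, then pulsed for 1 h with a labelled precursor: [methyl-3H]thymidine 2.5 µCi/mL for DNA, [5-3H]uridine 2.5 µCi/mL for RNA, or [4,5-3H]leucine 5 µCi/mL for protein. Cells were washed in cold PBS and fractionated with TCA (cold-soluble pool, hot-soluble nucleic acid, insoluble protein). Protein was measured by Lowry.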

Leishmania donovani [5] = assay: Percent inhibition on the biosynthesis of DNA of promastigotes of Leishmania donovani at 3.7 uM concentration; summary of the method: as §3
Leishmania donovani [6] = assay: Percent inhibition on the biosynthesis of proteins of promastigotes of Leishmania donovani at 3.7 uM concentration; summary of the method: as §3
Leishmania donovani [7] = assay: Percent inhibition on the biosynthesis of DNA of promastigotes of Leishmania donovani at 37 uM concentration; summary of the method: as §3
Leishmania donovani [8] = assay: Percent inhibition on the growth of the promastigotes of Leishmania donovani at 37 uM concentration
Leishmania donovani [9] = assay: Percent inhibition on the biosynthesis of RNA of promastigotes of Leishmania donovani at 3.7 uM concentration; summary of the method: as §3
Leishmania donovani [10] = assay: Percent inhibition on the biosynthesis of proteins of promastigotes of Leishmania donovani at 37 uM concentration; summary of the method: as §3
Leishmania donovani [11] = assay: Percent inhibition on the biosynthesis of proteins of promastigotes of Leishmania donovani at 26.6 uM concentration; summary of the method: as §3
[12] = Concentration of compound provoking 50% inhibition on growth of Leishmania donovani promastigotes multiplication; conditions: read-out: I50; summary of the method: as §1
Leishmania donovani [13] = assay: Percent inhibition on the biosynthesis of RNA of promastigotes of Leishmania donovani at 53 uM concentration; summary of the method: as §3
Leishmania donovani [14] = assay: Percent inhibition on the growth of the promastigotes of Leishmania donovani at 53 uM concentration
Leishmania donovani [15] = assay: Percent inhibition on the biosynthesis of proteins of promastigotes of Leishmania donovani at 53 uM concentration; summary of the method: as §3
Leishmania donovani [16] = assay: Concentration of compound provoking >99% irreversible after removal of drugs from culture medium inhibition on growth of Leishmania donovani promastigotes multiplication; summary of the method: as §2
Leishmania donovani [17] = assay: Percent inhibition on the biosynthesis of DNA of promastigotes of Leishmania donovani at 53 uM concentration; summary of the method: as §3
Leishmania donovani [18] = assay: Percent inhibition on the growth of the promastigotes of Leishmania donovani at 26.6 uM concentration
Leishmania donovani [19] = assay: Percent inhibition on the biosynthesis of RNA of promastigotes of Leishmania donovani at 26.6 uM concentration; summary of the method: as §3
Leishmania donovani [20] = assay: Percent inhibition on the biosynthesis of DNA of promastigotes of Leishmania donovani at 26.6 uM concentration; summary of the method: as §3
Leishmania donovani [21] = assay: Percent inhibition on the biosynthesis of RNA of promastigotes of Leishmania donovani at 3.5 uM concentration; summary of the method: as §3
Leishmania donovani [22] = assay: Percent inhibition on the biosynthesis of DNA of promastigotes of Leishmania donovani at 5.25 uM concentration; summary of the method: as §3
Leishmania donovani [23] = assay: Percent inhibition on the biosynthesis of proteins of promastigotes of Leishmania donovani at 17.5 uM concentration; summary of the method: as §3
Leishmania donovani [24] = assay: Percent inhibition on the biosynthesis of RNA of promastigotes of Leishmania donovani at 5.25 uM concentration; summary of the method: as §3
Leishmania donovani [25] = assay: Percent inhibition on the growth of the promastigotes of Leishmania donovani at 3.5 uM concentration
Leishmania donovani [26] = assay: Percent inhibition on the biosynthesis of proteins of promastigotes of Leishmania donovani at 5.25 uM concentration; summary of the method: as §3
Leishmania donovani [27] = assay: Percent inhibition on the biosynthesis of DNA of promastigotes of Leishmania donovani at 3.5 uM concentration; summary of the method: as §3
Leishmania donovani [28] = assay: Percent inhibition on the biosynthesis of proteins of promastigotes of Leishmania donovani at 3.5 uM concentration; summary of the method: as §3
Leishmania donovani [29] = assay: Percent inhibition on the biosynthesis of DNA of promastigotes of Leishmania donovani at 17.5 uM concentration; summary of the method: as §3
Leishmania donovani [30] = assay: Percent inhibition on the growth of the promastigotes of Leishmania donovani at 17.5 uM concentration
Leishmania donovani [31] = assay: Percent inhibition on the biosynthesis of RNA of promastigotes of Leishmania donovani at 17.5 uM concentration; summary of the method: as §3

## CCOC(=O)c1cc2cc(/C=N/N=C(/N)S)[nH]cc-2n1
[1]
  IC50: > 50 µM
Leishmania donovani [2]
  concentration for >99% irreversible growth inhibition: > 75 µM

## COC(=O)c1cc2c(cn1)[nH]c1ccccc12 [BETA-CCM]
[1]
  IC50: > 50 µM

## N/C(S)=N/N=C/c1cc2c3ccccc3nc-2c[nH]1
[1]
  IC50: 5 µM
Leishmania donovani [3]
  inhibition: 37%
Leishmania donovani [4]
  inhibition: 96%
Leishmania donovani [5]
  inhibition: 89%
Leishmania donovani [6]
  inhibition: 7%
Leishmania donovani [7]
  inhibition: 99.7%
Leishmania donovani [8]
  inhibition: 90%
Leishmania donovani [9]
  inhibition: 34%
Leishmania donovani [10]
  inhibition: 81%
Leishmania donovani [2]
  concentration for >99% irreversible growth inhibition: 40 µM

## N/C(S)=N/N=C/c1ccccn1
Leishmania donovani [11]
  inhibition: 20%
[12]
  IC50: 29 µM
Leishmania donovani [13]
  inhibition: 53%
Leishmania donovani [14]
  inhibition: 78%
Leishmania donovani [15]
  inhibition: 17%
Leishmania donovani [16]
  Imax: 67 µM
Leishmania donovani [17]
  inhibition: 95%
Leishmania donovani [18]
  inhibition: 56%
Leishmania donovani [19]
  inhibition: 50%
Leishmania donovani [20]
  inhibition: 90%

## N=C(N)c1ccc(OCCCCCOc2ccc(C(=N)N)cc2)cc1 [PENTAMIDINE]
[1]
  IC50: 0.56 µM
Leishmania donovani [2]
  concentration for >99% irreversible growth inhibition: 1.1 µM

## C/C(=N\N=C(\N)S)c1cc2c3ccccc3nc-2c[nH]1
Leishmania donovani [21]
  inhibition: 36%
[1]
  IC50: 2.5 µM
Leishmania donovani [22]
  inhibition: 0.5%
Leishmania donovani [23]
  inhibition: 95%
Leishmania donovani [24]
  inhibition: 52%
Leishmania donovani [25]
  inhibition: 68%
Leishmania donovani [26]
  inhibition: 36%
Leishmania donovani [27]
  inhibition: 0%
Leishmania donovani [28]
  inhibition: 25%
Leishmania donovani [29]
  inhibition: 99.6%
Leishmania donovani [30]
  inhibition: 100%
Leishmania donovani [31]
  inhibition: 98.7%
Leishmania donovani [2]
  concentration for >99% irreversible growth inhibition: 17.5 µM
